Active and inactive are the calls of the source. The calls are words filed in the database; no cut-off is given here.
What was measured:
MM1.S [1] = experiment: Induction of apoptosis in human MM1.S cells assessed as late apoptotic cells at 2 micromol/L incubated for 12 hrs by annexin V/PI staining based flow cytometry (reference value: 3.6%); type: functional; settings: dose 2 µmol/L, at 2 µM
NCI-H929 [2] = experiment: Induction of apoptosis in human NCI-H929 cells assessed as viable cells preincubated in presence of 5 micromol/L UNC1999 for 48 hrs followed by compound addition at 2 micromol/L incubated for 12 hrs by annexin V/PI staining based flow cytometry (reference value: 95.6%); type: functional; settings: dose 2 µmol/L, at 2 µM
NCI-H929 [3] = experiment: Upregulation of H3K27me3 protein expression in human NCI-H929 cells at 0.3 to 5 micromol/L for 6 to 48 hrs by Western blot analysis; type: functional, cell-based; settings: dose 0.3-5 µmol/L, time 6-48 hrs
Method in brief: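 H3K27me3 was detected by immunoblot in MM.1S and H929 cells. Cells were given graded TAS-117 for 48 h, or 5 μmol/L for the indicated times. Signal is quantified relative to the H3 loading control.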

MM1.S [4] = experiment: Synergistic activity against human MM.1S cells assessed as combination index […] in presence of 1.25 uM UNC1999 […] at 0.5 uM incubated for 48 hrs by […] assay; type: functional
Method in brief: (§1)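 Cells were exposed to the EZH2/EZH1 inhibitor (UNC1999 or GSK126) for 72 h in total, with the Akt inhibitor added for the last 48 h. Viability was read by MTS assay relative to untreated control cells, in triplicate. The combination index for each dose pair came from isobologram analysis.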

OPM-2/BTZ = experiment: Upregulation of p27 protein expression in human OPM-2/BTZ cells incubated at 0.3 to 3 micromol/L for 48 hrs by Western blot analysis; type: functional, cell-based; settings: dose 0.3-3 µmol/L
MM1.S [5] = experiment: Synergistic activity against human MM.1S cells assessed as combination index […] at 0.5 uM incubated for 48 hrs by […]; type: functional; method in brief: as §1
MM1.S [6] = experiment: Downregulation of phospho-Rb protein expression in human MM1.S cells incubated at 0.3 to 3 micromol/L for 48 hrs by Western blot analysis; type: functional, cell-based; settings: dose 0.3-3 µmol/L
Method in brief: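 MM.1S and H929 cells given TAS-117 at the indicated doses for 48 h. Protein levels assessed by immunoblot.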

OPM-2 [7] = experiment: Synergistic activity against human OPM-2 cells assessed as combination index preincubated in presence of 5 uM GSK126 for 72 hrs followed by compound addition at 1.25 uM incubated for 48 hrs by MTT assay; type: functional
OPM-2 [8] = experiment: Effects on EZH2 protein expression in human OPM-2 cells at 3 micromol/L incubated for 24 hrs by Western blot analysis; type: functional, cell-based; settings: dose 3.0 µmol/L
NCI-H929 [9] = experiment: Induction of apoptosis in human NCI-H929 cells assessed as early apoptotic cells at 2 micromol/L incubated for 12 hrs by annexin V/PI staining based flow cytometry (reference value: 0.37%); type: functional; settings: dose 2 µmol/L, at 2 µM

C[C@]1(O)C[C@@](N)(c2ccc(-c3nc4n(c3-c3ccccc3)COc3ccncc3-4)cc2)C1 [PIFUSERTIB]
Activity (MM1.S [1]): 4.57%
Activity (NCI-H929 [2]): 70.4%
Activity (NCI-H929 [3]): Active
CI (MM1.S [4]): 0.357
Activity (OPM-2/BTZ): Active
CI (MM1.S [5]): 0.889
Activity (MM1.S [6]): Active
CI (OPM-2 [7]): 1.44
Activity (OPM-2 [8]): inactive
Activity (NCI-H929 [9]): 4.49%

— ChEMBL document CHEMBL5647697, “Akt inhibition synergizes with polycomb repressive complex 2 inhibition in the treatment of multiple myeloma” (2019)
